Laboratory results taken from article PMC4191608 (ACS Medicinal Chemistry Letters, 2014).

How the values were obtained:
[1] = target: T1, CYP2B6 (Homo sapiens, UniProt P20813); assay: Inhibition of CYP2B6 bupropion hydroxylase activity; format: biochemical; conditions: 10 μM compound, 40 μM bupropion, CYP2B6 50 nM, 10 min, 37 °C
T1 sequence (P20813 1-491): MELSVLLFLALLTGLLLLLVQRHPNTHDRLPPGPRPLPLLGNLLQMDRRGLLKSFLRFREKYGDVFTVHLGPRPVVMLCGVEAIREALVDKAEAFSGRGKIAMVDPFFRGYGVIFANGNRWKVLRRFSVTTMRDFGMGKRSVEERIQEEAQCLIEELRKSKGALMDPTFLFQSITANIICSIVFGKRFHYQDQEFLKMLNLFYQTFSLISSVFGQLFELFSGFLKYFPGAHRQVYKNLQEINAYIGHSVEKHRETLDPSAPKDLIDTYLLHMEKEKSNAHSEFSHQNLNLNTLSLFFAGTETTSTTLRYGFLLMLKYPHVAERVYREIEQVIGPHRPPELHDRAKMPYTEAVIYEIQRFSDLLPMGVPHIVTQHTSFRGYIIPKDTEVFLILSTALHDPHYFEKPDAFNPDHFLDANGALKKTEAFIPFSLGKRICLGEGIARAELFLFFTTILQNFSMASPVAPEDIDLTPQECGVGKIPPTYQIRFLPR
Method in brief: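 Enzyme was cDNA-expressed CYP2B6 in insect microsomes, incubated with bupropion and test compound in 100 mM potassium phosphate buffer. Hydroxybupropion was quantified by uHPLC–MS/MS and expressed as a percentage of a vehicle control (no test compound). Mean ± SD of three replicate experiments run in duplicate; significance was tested against vehicle.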

[2] = tested on: pooled human liver microsomes; assay: EFV analogue metabolism by pooled human liver microsomes; format: in vitro ADME; conditions: 2 mg/mL HLM, 10 μM analogue, NADPH regenerating system, 60 min, uHPLC-MS/MS
Method in brief: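 Pooled human liver microsomes were incubated with test compound and an NADPH regenerating system. Oxidative products (monooxygenated or N-dealkylated) were profiled by uHPLC–MS/MS and assigned by m/z, retention time and fragment ions.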

[3] = target: T1, CYP2B6; assay: Substrate depletion kinetics with CYP2B6; format: in vitro ADME
Method in brief: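 cDNA-expressed CYP2B6 (insect microsomes, 10 nM) was incubated with substrate at 37 °C in 100 mM potassium phosphate. After NADPH regenerating system was added, aliquots at 0, 2, 5, 10, 20 and 30 min were quenched in equal-volume acetonitrile with fluorinated internal standard. Depletion was measured by uHPLC–MS/MS, giving Km, kdep max and Vmax. Mean ± SD, three replicate experiments in duplicate.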

SMILES	Metabolites detected from incubation with human liver microsomes [2]	other results
O=C1Nc2ccc(Cl)cc2[C@@](C#CC2CC2)(C(F)(F)F)O1 [EFV, efavirenz, reference compound]	–	decrease in hydroxybupropion formation compared to vehicle control [1]: 93%
FC(F)(F)[C@@]1(C#CC2CC2)OCNc2ccc(Cl)cc21 [analogue 8, (4S)-6-Chloro-4-(2-cyclopropylethynyl)-1,4-dihydro-4-(trifluoromethyl)-2H-3,1-benzoxazine]	Monooxygenated metabolites	–
O=C1Nc2ccc(Cl)cc2[C@@](/C=C/C2CC2)(C(F)(F)F)O1 [analogue 3, (E)-Dihydroefavirenz]	Monooxygenated metabolites	fold decrease in Km between EFV and analogue ([3]; relative to EFV): 2 fold
CCCC#CC1(C(F)(F)F)OC(=O)Nc2ccc(Cl)cc21 (racemic) [analogue 4, rac 6-Chloro-1,4-dihydro-4-(1-pentynyl)-4-(trifluoromethyl)-2H-3,1-benzoxazin-2-one]	Monooxygenated metabolites	fold increase in Km relative to EFV [3]: 2 fold
COc1ccc(C(=O)Nc2ccc(Cl)cc2C(O)(C#CC2CC2)C(F)(F)F)cc1 (racemic) [analogue 7, rac N-[4-Chloro-2-[3-cyclopropyl-1-hydroxy-1-(trifluoromethyl)-2-propynyl]phenyl]-4-methoxybenzamide]	No metabolites	inhibition of CYP2B6 hydroxybupropion formation (in words) [1]: unable to inhibit hydroxybupropion formation
